“Also recorded” adds a separate entry of the source.
Experiments:
[1] = Single-dose pharmacokinetics of apixaban in plasma and urine; format: in vivo, human; conditions: for dose proportionality of exposure: Japanese and Caucasian; for CL renal / half-life: male, human, oral; for CL renal: plasma and urine, renal clearance; for half-life: plasma
[2] = Safety and tolerability assessment; format: in vivo, human; conditions: for bleeding time: same subject
Procedure, shortened: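 Subjects stayed in clinic ≥72 h per period and avoided alcohol, grapefruit, caffeine and fecal-occult-interfering foods up to Day 4. Safety was assessed by adverse-event review (MedDRA v8.1, by organ class, ethnic group and dose), vital signs, ECGs, physical exams, serum chemistry, liver function, blood counts, urinalysis, fecal occult blood and template-device bleeding time.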

[3] = patients with atrial fibrillation, population PK; cited from earlier work
thrombin generation = experiment: Ex vivo thrombin generation; format: in vivo, human; conditions: after apixaban administration, greatest change
Procedure, shortened: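 For thrombin generation, the same dosing design applied, with platelet-poor plasma (double centrifugation, 2,500 g, 4°C) sampled 3, 6, 12 and 24 h postdose. Thrombin over time came from cleavage of a slow-reacting fluorogenic substrate against a paired calibration sample. Lag time, time to peak, peak thrombin and endogenous thrombin potential were derived from the curve and summarised as % change from baseline by group, dose and time.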

[4] = tested on: clotting times and thrombin generation; experiment: Time course of pharmacodynamic measures; format: in vivo, human
clotting time (aPTT) = experiment: Activated partial thromboplastin time; format: in vivo, human; conditions: 50 mg dose
clotting time (mPT) = experiment: Modified prothrombin time; format: in vivo, human; conditions: 50 mg single dose, Japanese and Caucasian
clotting time (INR) = experiment: International normalized ratio; format: in vivo, human; conditions: 50 mg dose, Japanese and Caucasian

AUC values lower in Japanese than in Caucasian subjects ([1]; 50 mg dose): 20%–22%
point estimates and 95% CIs for dose proportionality parameter b ([1]; Cmax and AUC, both Japanese and Caucasian subjects, 2.5–50 mg): < 1
dose proportionality of exposure ([1]; across the 2.5–50 mg dose range): less than proportional to dose
CL renal ([1]; Caucasian subjects, across doses): 13.3 mL/min
CL renal ([1]; Japanese subjects, across doses): 18.3 mL/min
half-life ([1]; mean T1/2 values across doses, Caucasian subjects, 2.5–50 mg): 8.9 to 16.1 h
half-life ([1]; mean T1/2 values across doses, Japanese subjects, 2.5–50 mg): 6.1 to 8.5 h
half-life ([1]; mean half-life, Caucasian subjects, across doses): ~13 h
half-life ([1]; mean half-life, Japanese subjects, across doses): ~8 h
SMILES: COc1ccc(-n2nc(C(N)=O)c3c2C(=O)N(c2ccc(N4CCCCC4=O)cc2)CC3)cc1 [apixaban, 1-(4-methoxyphenyl)-7-oxo-6-(4-(2-oxopiperidin-1-yl)phenyl)-4,5,6,7-tetrahydro-1H-pyrazolo[3,4-c]pyridine-3-carboxamide]
dose proportionality of exposure ([1]; 2.5–10 mg dose range): increased the dose proportionally up to 10 mg; also recorded: increased in proportion to dose
headache, number of subjects ([2]; Caucasian subjects who received apixaban): five
subjects reporting AEs ([2]; Caucasian subjects who received apixaban (11)): 91.7%
subjects reporting AEs ([2]; Japanese subjects who received apixaban (five)): 41.7%
intensity of reported AEs ([2]; all reported AEs): mild or moderate
safety and tolerability ([2]; ascending single oral doses 2.5–50 mg, Japanese and Caucasian healthy subjects): safe and well tolerated
changes in vital signs or ECGs ([2]; either group): no clinically relevant changes
bleeding time ([2]; 3.5 h after the 50 mg dose): 30 min
bleeding time ([2]; by 12 h after the 50 mg dose): 9 min
total number of AEs reported ([2]; subjects who received apixaban (12 Japanese, 12 Caucasian)): 32
serious AEs or discontinuations due to AEs ([2]; whole study): no serious AEs or discontinuations due to AEs
apixaban clearance lower in Japanese patients compared to the overall population [3]: 15%
higher exposure corresponding to the lower clearance in Japanese patients [3]: 18%
ETP, decrease from baseline (thrombin generation): 49%
LAG, increase from baseline (up to) (thrombin generation): approximately 178%
PEAK, decrease from baseline (thrombin generation): 86%
TTP, increase from baseline (up to) (thrombin generation): ~142%
duration of pharmacodynamic effects ([4]; 25 and 50 mg dose panels): > 24 h
time for which changes in TG parameters and mPT were evident ([4]; after apixaban administration): ≥ 12 h
time until changes in pharmacodynamic measures were evident ([4]; after apixaban administration, Japanese and Caucasian): ≤ 30 min
time to nearing baseline values of pharmacodynamic measures ([4]; doses ≤10 mg): 12 to 24 h
time of peak values of pharmacodynamic measures ([4]; postdose): approximately 3 h
aPTT, mean maximum increase from baseline (clotting time (aPTT)): ~ 25%
mPT, mean maximum increase from baseline (clotting time (mPT)): 226%–229%
INR, increase from baseline (clotting time (INR)): 50%–64%
